ChEMBL document CHEMBL1671805, “Biotin ergopeptide probes for dopamine receptors” (J Med Chem, 2011)
pKd: −log10 of the molar value. Calls of active or inactive are those of the source. The calls are words filed in the database; no cut-off is given here.

How the values were obtained:
[1] = target: D(2) dopamine receptor (Homo sapiens) (UniProt P14416); test: Agonist activity at human dopamine D2 receptor expressed in CHO cells assessed as decrease of Akt phosphorylation at Ser473; format: functional, cell-based
D(2) dopamine receptor (Homo sapiens), sequence (P14416 whole entry): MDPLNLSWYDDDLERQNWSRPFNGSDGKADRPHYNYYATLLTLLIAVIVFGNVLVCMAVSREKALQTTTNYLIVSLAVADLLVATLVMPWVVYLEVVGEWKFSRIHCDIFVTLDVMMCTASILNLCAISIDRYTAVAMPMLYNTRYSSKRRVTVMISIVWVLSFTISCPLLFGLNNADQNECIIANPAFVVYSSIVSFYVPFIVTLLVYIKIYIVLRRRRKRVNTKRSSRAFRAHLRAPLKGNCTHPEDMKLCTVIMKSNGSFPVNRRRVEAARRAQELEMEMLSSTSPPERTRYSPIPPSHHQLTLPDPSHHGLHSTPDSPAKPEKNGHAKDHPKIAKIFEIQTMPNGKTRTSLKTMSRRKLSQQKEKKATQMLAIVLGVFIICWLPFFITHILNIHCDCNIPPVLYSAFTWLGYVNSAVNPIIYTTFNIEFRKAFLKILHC
Procedure, shortened: (§1)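 Transiently transfected CHO cells (human D1R for D1 lines, D2R for D2 lines; 2 μg cDNA, PEI) were serum-starved 16 h. They were optionally pretreated 5 min with 5 or 50 μM antagonist (SCH23390 for D1R, raclopride for D2R), then given increasing ligand concentrations for 5 min. Lysates were western-blotted for phospho-ERK1/2 or P-Ser473Akt, normalized to total ERK. Mean ± SEM of four independent experiments.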

[2] = Displacement of [3H]-YM09151-2 from dopamine D2 receptor high binding affinity site in lamb brain striatum membranes at 25 uM; format: cell membranes, Ovis aries, Membrane
Procedure, shortened: (§2)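 Lamb striatal membranes (0.5 mg prot/mL) in 50 mM Tris-HCl pH 7.4 with 10 mM MgCl2 were incubated 2 h at 22 C. Radioligand was 0.9 nM [3H]-SCH23390 (D1) or 0.7 nM [3H]-YM09151-2 (D2). Screens used 25 μM compound; competition used increasing concentrations. Nonspecific binding was taken with 10 μM SCH23390 (D1) or raclopride (D2). Bound ligand was filtered and counted. KD values came from a two-state dimer receptor model fit.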

[3] = target: Metabotropic glutamate receptor 5 (Homo sapiens) (UniProt P41594); test: Displacement of [3H]-quisqualic acid from mGlu5 receptor
Metabotropic glutamate receptor 5 (Homo sapiens), sequence (P41594 21-1212 limits assumed): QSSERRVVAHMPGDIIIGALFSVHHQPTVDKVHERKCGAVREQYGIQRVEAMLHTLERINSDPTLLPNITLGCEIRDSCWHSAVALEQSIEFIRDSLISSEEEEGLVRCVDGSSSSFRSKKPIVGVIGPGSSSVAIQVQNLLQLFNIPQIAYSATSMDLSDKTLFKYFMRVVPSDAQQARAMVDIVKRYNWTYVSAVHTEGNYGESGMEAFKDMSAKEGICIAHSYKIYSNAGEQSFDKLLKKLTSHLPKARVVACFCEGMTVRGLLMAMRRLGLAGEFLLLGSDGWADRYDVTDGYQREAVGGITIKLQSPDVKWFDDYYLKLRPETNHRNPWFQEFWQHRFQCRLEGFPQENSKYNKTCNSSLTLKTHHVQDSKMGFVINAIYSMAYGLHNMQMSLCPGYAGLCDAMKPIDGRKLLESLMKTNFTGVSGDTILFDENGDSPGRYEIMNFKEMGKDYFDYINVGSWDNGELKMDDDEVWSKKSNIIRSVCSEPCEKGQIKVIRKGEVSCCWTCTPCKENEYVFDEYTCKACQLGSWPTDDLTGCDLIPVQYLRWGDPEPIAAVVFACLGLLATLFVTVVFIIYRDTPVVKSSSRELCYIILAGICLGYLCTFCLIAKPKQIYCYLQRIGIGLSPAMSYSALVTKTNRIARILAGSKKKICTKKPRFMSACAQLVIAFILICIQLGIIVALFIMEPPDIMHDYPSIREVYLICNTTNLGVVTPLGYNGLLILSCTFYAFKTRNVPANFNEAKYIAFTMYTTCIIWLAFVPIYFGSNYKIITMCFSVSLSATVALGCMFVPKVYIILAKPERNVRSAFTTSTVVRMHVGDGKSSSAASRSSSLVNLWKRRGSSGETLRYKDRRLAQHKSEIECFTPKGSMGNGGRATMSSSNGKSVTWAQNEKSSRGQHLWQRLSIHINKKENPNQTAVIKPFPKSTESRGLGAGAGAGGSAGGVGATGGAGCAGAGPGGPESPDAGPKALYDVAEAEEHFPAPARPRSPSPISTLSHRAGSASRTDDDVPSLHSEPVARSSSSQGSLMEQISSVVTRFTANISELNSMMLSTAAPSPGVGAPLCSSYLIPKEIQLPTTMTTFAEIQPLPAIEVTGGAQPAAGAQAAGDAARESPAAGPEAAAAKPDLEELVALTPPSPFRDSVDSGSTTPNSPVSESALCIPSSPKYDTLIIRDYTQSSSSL
Procedure, shortened: (§3)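 Membranes were incubated with 27 nM [3H]-quisqualic acid for 2 h at 22 C in 50 mM Tris-HCl pH 7.4 with 10 mM MgCl2. Nonspecific binding was taken with 10 μM quisqualic acid. Bound ligand was filtered and counted.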

D(3) dopamine receptor [4] = target: T1, D(3) dopamine receptor (Homo sapiens, UniProt P35462); test: Displacement of [3H]-raclopride from human dopamine D3 receptor low binding affinity site expressed in CHO cells; format: cell-based
T1 sequence (P35462 whole entry): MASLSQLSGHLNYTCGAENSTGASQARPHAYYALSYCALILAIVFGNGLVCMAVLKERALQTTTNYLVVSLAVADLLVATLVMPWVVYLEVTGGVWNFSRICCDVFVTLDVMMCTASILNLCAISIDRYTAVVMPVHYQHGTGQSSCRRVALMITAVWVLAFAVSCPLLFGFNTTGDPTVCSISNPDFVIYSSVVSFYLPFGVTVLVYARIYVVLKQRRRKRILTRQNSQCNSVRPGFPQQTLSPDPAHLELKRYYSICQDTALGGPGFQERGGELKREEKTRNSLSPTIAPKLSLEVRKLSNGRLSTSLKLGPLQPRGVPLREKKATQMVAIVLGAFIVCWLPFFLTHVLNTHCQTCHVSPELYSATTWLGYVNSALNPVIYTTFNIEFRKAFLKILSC
Procedure, shortened: (§4)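 Membranes (0.5 mg prot/mL) from CHO cells transiently transfected with 2 μg human D3R cDNA were incubated with 4 nM [3H]-raclopride and increasing competitor for 2 h at 22 C in Tris-HCl pH 7.4 with 10 mM MgCl2. Nonspecific binding was taken with 10 μM raclopride. High- and low-affinity KD values came from a two-state dimer receptor model fit. Triplicate.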

[5] = target: Metabotropic glutamate receptor 1 (Homo sapiens) (UniProt Q13255); test: Displacement of [3H]-quisqualic acid from mGlu1 receptor; procedure, shortened: as §3
Metabotropic glutamate receptor 1 (Homo sapiens), sequence (Q13255 19-1194 limits assumed): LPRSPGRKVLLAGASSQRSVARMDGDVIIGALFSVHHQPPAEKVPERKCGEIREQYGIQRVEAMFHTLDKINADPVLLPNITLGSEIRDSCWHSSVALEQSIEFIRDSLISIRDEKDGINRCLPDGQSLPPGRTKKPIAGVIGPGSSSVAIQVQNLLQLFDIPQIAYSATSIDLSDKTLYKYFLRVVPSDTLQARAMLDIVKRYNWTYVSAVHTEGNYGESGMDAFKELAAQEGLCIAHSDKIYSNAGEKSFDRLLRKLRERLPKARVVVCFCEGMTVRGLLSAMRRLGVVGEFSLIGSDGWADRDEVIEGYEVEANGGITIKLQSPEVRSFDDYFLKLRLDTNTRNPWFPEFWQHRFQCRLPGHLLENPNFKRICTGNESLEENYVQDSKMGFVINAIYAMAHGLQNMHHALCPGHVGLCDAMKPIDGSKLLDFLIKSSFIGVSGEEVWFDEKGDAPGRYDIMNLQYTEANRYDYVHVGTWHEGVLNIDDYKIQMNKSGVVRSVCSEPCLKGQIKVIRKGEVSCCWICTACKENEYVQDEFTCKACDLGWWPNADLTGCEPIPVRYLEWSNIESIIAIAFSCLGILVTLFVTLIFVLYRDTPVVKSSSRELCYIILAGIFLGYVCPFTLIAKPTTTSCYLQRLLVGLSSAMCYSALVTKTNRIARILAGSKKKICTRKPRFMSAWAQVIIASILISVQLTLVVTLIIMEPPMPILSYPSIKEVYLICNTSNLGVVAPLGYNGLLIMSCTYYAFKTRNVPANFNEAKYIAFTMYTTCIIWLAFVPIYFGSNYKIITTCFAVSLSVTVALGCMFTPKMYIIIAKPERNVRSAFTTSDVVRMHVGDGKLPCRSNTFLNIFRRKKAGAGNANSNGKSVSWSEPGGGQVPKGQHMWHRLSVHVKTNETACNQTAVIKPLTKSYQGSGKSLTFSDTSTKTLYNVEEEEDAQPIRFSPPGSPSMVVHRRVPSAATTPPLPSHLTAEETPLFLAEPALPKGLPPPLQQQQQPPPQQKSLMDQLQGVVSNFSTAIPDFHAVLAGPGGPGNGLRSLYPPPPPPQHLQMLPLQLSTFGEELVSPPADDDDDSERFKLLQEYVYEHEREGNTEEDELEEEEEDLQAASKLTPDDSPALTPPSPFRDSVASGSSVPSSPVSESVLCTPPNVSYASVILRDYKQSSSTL

[6] = target: Histamine H3 receptor (Homo sapiens) (UniProt Q9Y5N1); test: Displacement of [3H]-RAMH from histamine H3 receptor
Histamine H3 receptor (Homo sapiens), sequence (Q9Y5N1 whole entry): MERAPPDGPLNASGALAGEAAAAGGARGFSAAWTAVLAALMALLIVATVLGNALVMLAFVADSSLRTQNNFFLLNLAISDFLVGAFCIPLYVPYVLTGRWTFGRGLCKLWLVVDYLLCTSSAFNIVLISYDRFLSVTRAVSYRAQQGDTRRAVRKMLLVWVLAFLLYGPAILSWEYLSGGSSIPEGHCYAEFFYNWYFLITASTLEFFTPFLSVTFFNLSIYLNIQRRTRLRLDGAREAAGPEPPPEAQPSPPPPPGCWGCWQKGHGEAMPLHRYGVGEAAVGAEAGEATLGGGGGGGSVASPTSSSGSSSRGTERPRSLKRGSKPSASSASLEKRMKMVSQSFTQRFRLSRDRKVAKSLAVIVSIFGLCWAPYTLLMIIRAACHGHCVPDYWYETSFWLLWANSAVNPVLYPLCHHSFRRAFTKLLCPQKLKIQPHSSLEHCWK
Procedure, shortened: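 Membranes were incubated with 2.5 nM [3H]-RAMH for 2 h at 22 C in 50 mM Tris-HCl pH 7.4 with 10 mM MgCl2. Nonspecific binding was taken with 10 μM RAMH. Bound ligand was filtered and counted.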

[7] = target: D(1A) dopamine receptor (Homo sapiens) (UniProt P21728); test: Agonist activity at human dopamine D1 receptor expressed in CHO cells assessed as decrease of Akt phosphorylation at Ser473; format: functional, cell-based; procedure, shortened: as §1
D(1A) dopamine receptor (Homo sapiens), sequence (P21728 whole entry): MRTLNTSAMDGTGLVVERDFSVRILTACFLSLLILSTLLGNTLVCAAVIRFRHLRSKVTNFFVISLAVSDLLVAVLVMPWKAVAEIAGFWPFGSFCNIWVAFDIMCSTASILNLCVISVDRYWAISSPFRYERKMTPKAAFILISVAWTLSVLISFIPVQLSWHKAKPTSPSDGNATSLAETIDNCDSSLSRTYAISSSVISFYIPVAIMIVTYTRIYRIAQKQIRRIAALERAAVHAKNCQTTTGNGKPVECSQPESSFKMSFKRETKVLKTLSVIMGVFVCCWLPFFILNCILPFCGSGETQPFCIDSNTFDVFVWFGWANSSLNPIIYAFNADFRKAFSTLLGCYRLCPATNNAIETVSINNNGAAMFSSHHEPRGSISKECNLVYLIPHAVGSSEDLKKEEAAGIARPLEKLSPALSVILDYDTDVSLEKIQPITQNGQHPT

D(3) dopamine receptor [8] = target: T1, D(3) dopamine receptor; test: Displacement of [3H]-raclopride from human dopamine D3 receptor high binding affinity site expressed in CHO cells; format: cell-based; procedure, shortened: as §4
[9] = target: D(1A) dopamine receptor (Homo sapiens) (UniProt P21728); test: Agonist activity at human dopamine D1 receptor expressed in CHO cells assessed as increase of ERK1/2 phosphorylation in presence of SCH23390; format: functional, cell-based; procedure, shortened: as §1
[10] = target: D(1A) dopamine receptor (Homo sapiens) (UniProt P21728); test: Agonist activity at human dopamine D1 receptor expressed in CHO cells assessed as increase of ERK1/2 phosphorylation; format: functional, cell-based; procedure, shortened: as §1
[11] = target: D(1A) dopamine receptor (Homo sapiens) (UniProt P21728); test: Agonist activity at human dopamine D1 receptor expressed in CHO cells assessed as decrease of Akt phosphorylation at Ser473 in presence of SCH23390; format: functional, cell-based; procedure, shortened: as §1
[12] = target: Somatostatin receptor type 5 (Homo sapiens) (UniProt P35346); test: Displacement of [125I]-Tyr11-somatostatin 14 from SST5 receptor
Somatostatin receptor type 5 (Homo sapiens), sequence (P35346 whole entry): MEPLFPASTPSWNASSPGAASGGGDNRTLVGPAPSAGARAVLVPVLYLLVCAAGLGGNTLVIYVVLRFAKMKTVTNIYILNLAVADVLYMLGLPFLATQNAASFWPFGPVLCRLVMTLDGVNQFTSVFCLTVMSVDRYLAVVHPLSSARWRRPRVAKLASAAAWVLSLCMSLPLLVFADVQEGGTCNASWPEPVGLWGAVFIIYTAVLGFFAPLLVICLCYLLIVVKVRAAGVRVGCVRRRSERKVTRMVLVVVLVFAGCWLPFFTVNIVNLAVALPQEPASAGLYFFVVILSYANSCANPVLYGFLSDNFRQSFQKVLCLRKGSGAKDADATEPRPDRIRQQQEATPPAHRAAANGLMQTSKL
Procedure, shortened: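 Membranes were incubated with 0.1 nM [125I]-Tyr11-somatostatin 14 for 3 h at 22 C in 50 mM Tris-HCl pH 7.4 with 10 mM MgCl2. Nonspecific binding was taken with 100 nM somatostatin. Bound ligand was separated by filtration and counted.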

[13] = target: D(2) dopamine receptor (Homo sapiens) (UniProt P14416); test: Agonist activity at human dopamine D2 receptor expressed in CHO cells assessed as increase of ERK1/2 phosphorylation in presence of raclopride; format: functional, cell-based; procedure, shortened: as §1
[14] = Displacement of [3H]-YM09151-2 from dopamine D2 receptor low binding affinity site in lamb brain striatum membranes at 25 uM; format: cell membranes, Ovis aries, Membrane; procedure, shortened: as §2
[15] = Displacement of [3H]-SCH23390 from dopamine D1 receptor low binding affinity site in lamb brain striatum membranes at 25 uM; format: cell membranes, Ovis aries, Membrane; procedure, shortened: as §2
[16] = Displacement of [3H]-SCH23390 from dopamine D1 receptor high binding affinity site in lamb brain striatum membranes at 25 uM; format: cell membranes, Ovis aries, Membrane; procedure, shortened: as §2
[17] = target: Cannabinoid receptor 1 (Homo sapiens) (UniProt P21554); test: Displacement of [3H]-CP55940 from CB1 receptor
Cannabinoid receptor 1 (Homo sapiens), sequence (P21554 whole entry): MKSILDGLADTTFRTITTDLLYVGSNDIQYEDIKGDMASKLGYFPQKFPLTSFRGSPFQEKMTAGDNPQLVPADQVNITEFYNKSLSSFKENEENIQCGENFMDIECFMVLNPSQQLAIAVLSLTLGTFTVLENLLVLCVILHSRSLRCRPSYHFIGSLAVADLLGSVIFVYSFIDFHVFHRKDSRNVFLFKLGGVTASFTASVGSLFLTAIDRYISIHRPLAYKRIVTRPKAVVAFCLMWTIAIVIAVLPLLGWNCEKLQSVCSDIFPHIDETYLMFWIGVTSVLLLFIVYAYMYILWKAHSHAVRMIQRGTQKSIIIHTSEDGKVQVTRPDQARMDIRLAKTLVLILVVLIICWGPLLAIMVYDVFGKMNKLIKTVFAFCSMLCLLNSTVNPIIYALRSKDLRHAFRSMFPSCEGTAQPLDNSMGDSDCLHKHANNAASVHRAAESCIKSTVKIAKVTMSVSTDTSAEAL
Procedure, shortened: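 Membranes in siliconated tubes were incubated with 0.5 nM [3H]-CP 55940 for 2 h at 22 C in Tris-HCl pH 7.4 with 10 mM MgCl2 and 1 mg/mL fatty acid-free BSA. BSA was also in the filter presoak and wash. Nonspecific binding was taken with 10 μM CP55940.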

[18] = target: D(2) dopamine receptor (Homo sapiens) (UniProt P14416); test: Agonist activity at human dopamine D2 receptor expressed in CHO cells assessed as increase of ERK1/2 phosphorylation; format: functional, cell-based; procedure, shortened: as §1
[19] = target: D(2) dopamine receptor (Homo sapiens) (UniProt P14416); test: Agonist activity at human dopamine D2 receptor expressed in CHO cells assessed as decrease of Akt phosphorylation at Ser473 in presence of raclopride; format: functional, cell-based; procedure, shortened: as §1

Activity [1]: Dose-dependent effect
pKd [2]: 7.77
Activity [3]: inactive
pKd (D(3) dopamine receptor [4]): 7.03
Activity [5]: inactive
Activity [6]: inactive
Activity [7]: Dose-dependent effect
pKd (D(3) dopamine receptor [8]): 7.64
Activity [9]: inactive
Activity [10]: Dose-dependent effect
Activity [11]: inactive
Activity [12]: inactive
Activity [13]: inactive
pKd [14]: 5.05
pKd [15]: 5.82
pKd [16]: 7.25
Activity [17]: inactive
Activity [18]: Dose-dependent effect
Activity [19]: inactive
Structure (SMILES): CN1C[C@H](C(=O)N[C@@H](Cc2ccc([N+](=O)[O-])cc2)C(=O)N[C@@H](Cc2ccc(F)cc2)C(=O)N2CCCC(C(=O)NCCCCCC(=O)NCCCC[C@H](NC(=O)CCCC[C@H]3SC[C@H]4NC(=O)N[C@H]43)C(N)=O)C2)C=C2c3cccc4[nH]cc(c34)C[C@H]21 (some centres undefined)
